Test results published in ChEMBL document CHEMBL1144502, “Synthesis and biological evaluation of imidazo[1,2-a]pyridine derivatives as novel PI3 kinase p110alpha inhibitors” (Bioorg Med Chem, 2007).

Columns and labels:
[1] = target: Phosphatidylinositol 4,5-bisphosphate 3-kinase catalytic subunit alpha isoform (Bos taurus, UniProt P32871); assay: Inhibition of GST-tagged bovine PI3K p110-alpha by SPA
How it was run: (§1)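 Radiometric SPA. Enzyme and compound (in DMSO) in 20 mM Tris-HCl pH 7.4, 160 mM NaCl, 2 mM DTT, 30 mM MgCl2, 0.4 mM EDTA, 0.4 mM EGTA. Stopped with wheat germ agglutinin-coated SPA beads in PBS, then centrifuged. IC50 is the mean of at least two determinations.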

A375 (human) = assay: Antiproliferative activity against human A375 cells after 46 hrs; settings: A375, 46 h
[2] = target: Phosphatidylinositol 4-phosphate 3-kinase C2 domain-containing subunit beta (Homo sapiens, UniProt O00750); assay: Inhibition of Glu-tagged PI3K C2-beta by SPA
Phosphatidylinositol 4-phosphate 3-kinase C2 domain-containing subunit beta, sequence (O00750 whole entry, the tested form may be a part, canonical isoform): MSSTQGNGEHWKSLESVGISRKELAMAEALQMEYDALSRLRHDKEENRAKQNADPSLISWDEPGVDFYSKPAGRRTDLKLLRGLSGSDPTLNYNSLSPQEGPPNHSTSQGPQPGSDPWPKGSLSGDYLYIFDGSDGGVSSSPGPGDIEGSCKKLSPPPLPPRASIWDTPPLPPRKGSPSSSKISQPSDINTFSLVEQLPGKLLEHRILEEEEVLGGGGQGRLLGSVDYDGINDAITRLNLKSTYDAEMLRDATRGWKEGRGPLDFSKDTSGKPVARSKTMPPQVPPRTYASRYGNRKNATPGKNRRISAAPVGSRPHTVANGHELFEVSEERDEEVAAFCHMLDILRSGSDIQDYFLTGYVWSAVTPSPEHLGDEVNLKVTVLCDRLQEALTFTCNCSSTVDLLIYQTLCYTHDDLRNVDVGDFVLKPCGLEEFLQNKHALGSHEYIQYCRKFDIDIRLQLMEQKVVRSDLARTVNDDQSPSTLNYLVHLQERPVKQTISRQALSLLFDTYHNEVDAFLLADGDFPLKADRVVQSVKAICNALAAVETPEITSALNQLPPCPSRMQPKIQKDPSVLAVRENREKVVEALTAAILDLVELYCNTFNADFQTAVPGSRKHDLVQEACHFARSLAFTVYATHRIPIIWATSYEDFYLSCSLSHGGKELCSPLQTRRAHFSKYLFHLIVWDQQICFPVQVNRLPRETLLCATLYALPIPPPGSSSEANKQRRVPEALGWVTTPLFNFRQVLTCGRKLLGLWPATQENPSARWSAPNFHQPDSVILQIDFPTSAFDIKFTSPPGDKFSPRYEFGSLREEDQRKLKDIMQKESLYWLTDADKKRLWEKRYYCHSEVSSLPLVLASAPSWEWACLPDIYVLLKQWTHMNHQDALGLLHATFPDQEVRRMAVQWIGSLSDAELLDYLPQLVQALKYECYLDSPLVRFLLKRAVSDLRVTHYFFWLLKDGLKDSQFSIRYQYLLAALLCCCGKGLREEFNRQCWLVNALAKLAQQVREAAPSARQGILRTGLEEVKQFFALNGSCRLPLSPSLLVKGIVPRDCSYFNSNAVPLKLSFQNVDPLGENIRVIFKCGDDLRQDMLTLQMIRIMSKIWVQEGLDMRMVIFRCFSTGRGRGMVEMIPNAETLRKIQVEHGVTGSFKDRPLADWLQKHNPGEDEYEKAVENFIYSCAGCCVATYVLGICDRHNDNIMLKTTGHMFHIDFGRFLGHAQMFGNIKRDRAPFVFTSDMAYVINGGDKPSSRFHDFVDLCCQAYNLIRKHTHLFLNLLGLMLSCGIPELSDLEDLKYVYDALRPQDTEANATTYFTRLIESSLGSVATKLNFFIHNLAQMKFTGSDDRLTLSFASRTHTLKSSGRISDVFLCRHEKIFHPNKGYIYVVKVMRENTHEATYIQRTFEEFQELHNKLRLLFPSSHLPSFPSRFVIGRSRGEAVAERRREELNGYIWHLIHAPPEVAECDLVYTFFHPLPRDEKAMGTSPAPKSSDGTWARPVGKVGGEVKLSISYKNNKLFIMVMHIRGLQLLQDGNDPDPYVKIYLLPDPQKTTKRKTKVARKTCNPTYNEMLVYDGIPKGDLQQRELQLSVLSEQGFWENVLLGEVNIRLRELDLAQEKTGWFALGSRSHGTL
How it was run: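 SPA as for the class I isoforms, but the PI3K C2β buffer is 20 mM Tris-HCl pH 7.4, 160 mM NaCl, 2 mM DTT, 5 mM MgCl2, 15 mM CaCl2, 0.4 mM EDTA. Run 120 min at room temperature. Captured on WGA-coated SPA beads. IC50 is the mean of at least two determinations.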

HeLa [3] = assay: Antiproliferative activity against human HeLa cells after 46 hrs; assay type: functional, cell-based
How it was run: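 Serum-induced proliferation. Compound (1 µL) spotted into wells, then 1×10^4 cells added. After 46 h incubation, Alamar Blue added; fluorescence read 2 h later at ex 544/em 590 nm.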

[4] = target: Phosphatidylinositol 4,5-bisphosphate 3-kinase catalytic subunit gamma isoform (Homo sapiens, UniProt P48736); assay: Inhibition of His-tagged PI3K p110gamma by SPA; how it was run: as §1
Phosphatidylinositol 4,5-bisphosphate 3-kinase catalytic subunit gamma isoform, sequence (P48736 whole entry, canonical isoform): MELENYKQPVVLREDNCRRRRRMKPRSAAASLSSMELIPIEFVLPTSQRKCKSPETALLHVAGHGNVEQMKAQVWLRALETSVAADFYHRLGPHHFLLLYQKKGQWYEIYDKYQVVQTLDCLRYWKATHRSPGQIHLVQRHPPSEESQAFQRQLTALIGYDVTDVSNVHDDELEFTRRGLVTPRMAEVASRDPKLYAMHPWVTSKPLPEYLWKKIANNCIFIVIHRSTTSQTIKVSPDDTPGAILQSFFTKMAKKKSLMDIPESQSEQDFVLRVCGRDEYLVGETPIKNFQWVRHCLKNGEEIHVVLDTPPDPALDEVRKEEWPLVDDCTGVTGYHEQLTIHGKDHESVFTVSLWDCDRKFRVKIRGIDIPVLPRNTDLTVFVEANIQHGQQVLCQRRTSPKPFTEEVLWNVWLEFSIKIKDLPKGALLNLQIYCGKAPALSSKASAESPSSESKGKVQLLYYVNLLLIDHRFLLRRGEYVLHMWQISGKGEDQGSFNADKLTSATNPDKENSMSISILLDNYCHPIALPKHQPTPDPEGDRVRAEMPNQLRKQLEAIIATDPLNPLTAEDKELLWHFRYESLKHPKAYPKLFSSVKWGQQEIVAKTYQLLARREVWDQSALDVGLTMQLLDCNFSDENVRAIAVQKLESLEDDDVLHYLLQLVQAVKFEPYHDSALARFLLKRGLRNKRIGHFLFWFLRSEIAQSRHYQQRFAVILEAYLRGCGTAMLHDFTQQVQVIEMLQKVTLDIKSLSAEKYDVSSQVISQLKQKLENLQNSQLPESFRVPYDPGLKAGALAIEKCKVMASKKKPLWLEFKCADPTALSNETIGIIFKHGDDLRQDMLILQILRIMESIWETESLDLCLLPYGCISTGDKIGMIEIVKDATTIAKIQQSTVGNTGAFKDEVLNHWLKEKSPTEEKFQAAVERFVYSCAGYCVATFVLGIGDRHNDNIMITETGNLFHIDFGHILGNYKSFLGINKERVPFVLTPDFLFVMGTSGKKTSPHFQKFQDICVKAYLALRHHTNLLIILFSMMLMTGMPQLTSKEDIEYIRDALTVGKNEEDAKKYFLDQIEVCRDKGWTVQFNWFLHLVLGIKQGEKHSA

HeLa [5] = assay: Suppression of tumor growth in BALB/c nu/nu mouse implanted with human HeLa cells at 25 mg/kg, ip after 2 weeks relative to control; assay type: functional; settings: route intraperitoneal
How it was run: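 HeLa xenografts in nude mice, five animals per group. Dosing began when tumours reached about 100 mm³. 25 mg/kg (as free base) given ip once daily for 2 weeks, suspended in 20% hydroxypropyl-β-cyclodextrin/saline; the vehicle group served as control. Tumour volume = 1/2 × (short diameter)² × (long diameter).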

[6] = Half life in ip dosed mouse; assay type: ADME, organism-based; settings: in vivo
How it was run: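 Mice dosed intraperitoneally. Plasma half-life determined by HPLC/MS/MS.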

[7] = target: Phosphatidylinositol 4,5-bisphosphate 3-kinase catalytic subunit beta isoform (Homo sapiens, UniProt P42338); assay: Inhibition of GST-tagged human PI3K p110-beta by SPA; how it was run: as §1
Phosphatidylinositol 4,5-bisphosphate 3-kinase catalytic subunit beta isoform, sequence (P42338 whole entry, canonical isoform): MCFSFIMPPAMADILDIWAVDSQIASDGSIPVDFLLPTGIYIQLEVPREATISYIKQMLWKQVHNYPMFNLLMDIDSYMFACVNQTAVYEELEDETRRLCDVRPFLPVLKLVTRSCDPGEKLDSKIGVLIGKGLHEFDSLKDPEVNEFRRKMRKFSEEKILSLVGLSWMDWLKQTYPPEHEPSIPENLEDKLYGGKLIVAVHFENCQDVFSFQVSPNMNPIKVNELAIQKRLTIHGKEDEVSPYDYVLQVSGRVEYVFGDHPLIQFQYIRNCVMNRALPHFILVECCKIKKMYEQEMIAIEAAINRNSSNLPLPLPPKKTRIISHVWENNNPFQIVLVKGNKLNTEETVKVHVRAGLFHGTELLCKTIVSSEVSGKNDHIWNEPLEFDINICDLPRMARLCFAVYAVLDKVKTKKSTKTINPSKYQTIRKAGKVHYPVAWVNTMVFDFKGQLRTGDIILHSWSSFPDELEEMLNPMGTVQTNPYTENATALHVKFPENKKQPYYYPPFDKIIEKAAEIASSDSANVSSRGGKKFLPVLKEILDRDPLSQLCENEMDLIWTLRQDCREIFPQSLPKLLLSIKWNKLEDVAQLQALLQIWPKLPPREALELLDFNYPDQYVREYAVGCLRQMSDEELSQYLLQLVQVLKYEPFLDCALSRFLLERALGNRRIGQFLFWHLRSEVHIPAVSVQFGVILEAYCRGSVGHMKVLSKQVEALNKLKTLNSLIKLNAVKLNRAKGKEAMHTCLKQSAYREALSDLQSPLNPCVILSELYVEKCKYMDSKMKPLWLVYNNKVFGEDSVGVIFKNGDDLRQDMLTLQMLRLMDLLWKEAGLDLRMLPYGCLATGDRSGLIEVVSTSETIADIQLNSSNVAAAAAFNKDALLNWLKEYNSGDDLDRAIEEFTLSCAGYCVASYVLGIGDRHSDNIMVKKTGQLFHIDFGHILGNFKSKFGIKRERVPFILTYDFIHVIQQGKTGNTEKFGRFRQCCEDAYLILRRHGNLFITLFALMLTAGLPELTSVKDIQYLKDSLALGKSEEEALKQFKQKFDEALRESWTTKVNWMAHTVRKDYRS

Phosphatidylinositol 4,5-bisphosphate 3-kinase catalytic subunit alpha isoform, sequence (P32871 whole entry, canonical isoform): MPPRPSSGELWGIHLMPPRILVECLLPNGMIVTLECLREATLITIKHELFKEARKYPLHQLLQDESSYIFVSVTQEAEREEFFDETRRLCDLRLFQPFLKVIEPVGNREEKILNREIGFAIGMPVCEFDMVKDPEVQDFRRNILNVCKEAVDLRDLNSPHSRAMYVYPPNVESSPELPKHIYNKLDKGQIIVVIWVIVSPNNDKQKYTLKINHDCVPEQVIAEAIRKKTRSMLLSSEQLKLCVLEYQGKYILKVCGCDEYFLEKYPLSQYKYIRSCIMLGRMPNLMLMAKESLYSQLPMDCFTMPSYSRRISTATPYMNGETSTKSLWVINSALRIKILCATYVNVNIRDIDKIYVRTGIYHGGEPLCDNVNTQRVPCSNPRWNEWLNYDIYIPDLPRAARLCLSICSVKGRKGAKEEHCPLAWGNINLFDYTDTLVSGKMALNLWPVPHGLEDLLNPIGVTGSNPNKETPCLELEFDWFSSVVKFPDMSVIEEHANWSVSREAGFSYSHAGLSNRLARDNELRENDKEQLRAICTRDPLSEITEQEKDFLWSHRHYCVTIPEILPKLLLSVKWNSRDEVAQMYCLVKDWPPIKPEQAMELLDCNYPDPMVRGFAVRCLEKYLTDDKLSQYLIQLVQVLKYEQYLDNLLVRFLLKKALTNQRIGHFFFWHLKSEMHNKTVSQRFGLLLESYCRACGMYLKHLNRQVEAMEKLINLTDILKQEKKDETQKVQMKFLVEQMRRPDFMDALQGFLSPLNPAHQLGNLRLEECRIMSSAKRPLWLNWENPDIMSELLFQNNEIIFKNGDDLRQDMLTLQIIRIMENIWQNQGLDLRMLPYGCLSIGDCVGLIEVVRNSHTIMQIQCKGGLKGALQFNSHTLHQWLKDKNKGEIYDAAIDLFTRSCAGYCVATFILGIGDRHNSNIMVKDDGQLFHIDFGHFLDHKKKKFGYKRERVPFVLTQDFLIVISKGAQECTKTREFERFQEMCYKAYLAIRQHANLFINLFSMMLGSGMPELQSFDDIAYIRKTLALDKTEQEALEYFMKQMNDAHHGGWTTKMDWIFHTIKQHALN

Cc1nc2ccc(Cl)cn2c1-c1ccn(S(=O)(=O)c2cccc([N+](=O)[O-])c2)n1
IC50 [1]: 280 nM

Cc1ccc([N+](=O)[O-])cc1S(=O)(=O)n1ccc(-c2cnc3ccc(Br)cn23)n1
IC50 (A375 (human)): 170 nM | IC50 [1]: 1.8 nM

Cc1ccc([N+](=O)[O-])cc1S(=O)(=O)n1ccc(-c2c(C)nc3ccc(Cl)cn23)n1
IC50 (A375 (human)): 830 nM | IC50 [1]: 2.8 nM

Cc1nc2ccc(Cl)cn2c1-c1ccn(S(=O)(=O)c2ccc([N+](=O)[O-])cc2)n1
IC50 [1]: > 30000 nM

Cc1ccc([N+](=O)[O-])cc1S(=O)(=O)n1ccc(-c2c(C)nc3ccc(Br)cn23)n1
IC50 (A375 (human)): 730 nM | IC50 [1]: 3.1 nM

Cc1nc2ccc(Cl)cn2c1-c1ccn(S(=O)(=O)c2ccc(F)cc2)n1
IC50 [1]: 760 nM

Cc1nc2ccccn2c1-c1ccn(S(=O)(=O)c2ccc(F)cc2)n1
IC50 (A375 (human)): 23000 nM | IC50 [1]: 670 nM

Cc1ccc([N+](=O)[O-])cc1S(=O)(=O)n1ccc(-c2cnc3ccc(Cl)cn23)c1
IC50 (A375 (human)): 12000 nM | IC50 [1]: 100 nM

O=[N+]([O-])c1ccc(CO)c([S+]([O-])c2nc(-c3cnc4ccc(Cl)cn34)cs2)c1 (centres undefined)
IC50 (A375 (human)): 19000 nM | IC50 [1]: 20 nM

Cc1ccc([N+](=O)[O-])cc1S(=O)(=O)c1nc(-c2cnc3ccc(Cl)cn23)cs1.Cl
IC50 [2]: 100 nM | IC50 (HeLa [3]): 210 nM | IC50 [4]: 230 nM | Activity (HeLa [5]): 37% | IC50 (A375 (human)): 140 nM | IC50 [1]: 2.8 nM | half-life [6]: 2.6 h | IC50 [7]: 170 nM

Cc1ccc([N+](=O)[O-])cc1[S+]([O-])c1nc(-c2cnc3ccc(Cl)cn23)cs1 (centres undefined)
IC50 (A375 (human)): 270 nM | IC50 [1]: 31 nM

Cc1ccc([N+](=O)[O-])cc1Sc1nc(-c2cnc3ccc(Cl)cn23)cs1
IC50 (A375 (human)): 3370 nM | IC50 [1]: 82 nM

O=c1cc(N2CCOCC2)oc2c(-c3ccccc3)cccc12 [LY-294002]
IC50 [2]: 2100 nM | IC50 (A375 (human)): 8400 nM
